STAT3 inh = STAT3 signaling inhibition; U3A cells, IL-6 STAT3-luciferase reporter, luminescence; host cell line lacks STAT1; inhibition, % at 5.5 µM; 0.89% of 190,000 active;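 active = inhibition above the mean inhibition across all screened compounds plus 3 SD, cut at about 44% in these data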
STAT1 blocker = inhibitors of IFN-gamma induced STAT1 signaling | NIH 3T3 STAT1-luciferase reporter, luminescence | inhibition, % at 5.5 µM | 0.35% of 200,000 active;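 active = inhibition above a set limit, the mean inhibition across all tested compounds plus 3 SD, cut at about 34% in these data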
STAT3 act = activators of IL-6 induced STAT3 signaling; U3A cells, IL-6 STAT3-luciferase reporter, luminescence; 100% = signal with IL-6 EC80 alone; activation (% of control), % at 5.6 µM; 0.91% of 190,000 active;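 active = activation above the screen-wide mean of compound activation plus 3 SD, cut at about 130% in these data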
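Detection: reporter luminescence signal / Assay system: STAT1-lacking human U3A cells, STAT3 luciferase reporter / Incubation: compound pre-incubation 1 h before IL-6, then 6 h stimulation at 37 °C / Control set: IL-6-only high control / Read-out: % activation relative to IL-6 control / Probe or stimulus: Interleukin-6, 33 ng/mL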
STAT1 act = increases IFN-gamma driven STAT1 reporter signal; AID 932; NIH 3T3 STAT1-luciferase reporter, luminescence; 100% = IFN-gamma alone, no compound; activation (% of control), % at 5.5 µM; 2.6% of 200,000 active;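 active = activation above the screen-wide mean activation plus 3 SD, cut at about 130% in these data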
STAT1 act conf = confirmation of STAT1 signaling activators; shares compounds with STAT1 act; NIH 3T3 STAT1-luciferase reporter, IFN-gamma potentiation, luminescence; 100% = IFN-gamma EC80 alone, no compound; activation (% of control), % at 5.7 µM; 97% of 1,200 active;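 active = activation above a set limit carried over from the earlier primary STAT1 screen, cut at about 140% in these data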
NFkB act = NF-kappaB activation in STAT1 activator counter-screen | AID 1306 | activation (% of control), % at 5.7 µM | HEK293T NF-kB luciferase reporter, TNF-alpha stimulated, luminescence; 100% = TNF-alpha with vehicle only | shares compounds with STAT1 act | 43% of 1,200 active;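 active = activation above the mean of solvent-only control wells plus 3 SD, set per campaign, cut at about 130% in these data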;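 note: TNF-alpha given at a submaximal dose yielding about 80% of full reporter signal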
STAT3 act STAT1c = counter-screen for STAT1 activators: human STAT3 activation; U3A cells STAT3-luciferase reporter, IL-6, luminescence; cells lack STAT1; 100 = IL-6 alone, no compound effect; AID 1316; activation (% of control), % at 5.7 µM; shares compounds with STAT1 act; 46% of 1,200 active;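 active = activation above the solvent-only control well mean plus 3 SD, set per plate batch, cut at about 110% in these data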;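 note: higher means more STAT3 reporter activation so hits are non-selective activators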
Numbers stand for hits; – = inactive; · = no result given. Hits are enriched below; roughly 4.3% of the tested compounds scored in any of these assays.

SMILES	STAT3 inh	STAT1 blocker	STAT3 act	STAT1 act	STAT1 act conf	NFkB act	STAT3 act STAT1c
Cc1csc(NC(=O)c2ccccc2C(=O)O)n1	–	–	–	–	·	·	·
O=C(NC1CCCC1)c1cc(-c2cccs2)on1	–	–	–	173	205	147	115
Clc1ccccc1OCc1nc(-c2ccccn2)no1	–	–	–	168	225	–	–
Cc1ccc(SCC(=O)Nc2ccc(N3CCN(c4ccccc4)CC3)c(F)c2)cc1	–	–	–	–	·	·	·
CCOC(=O)CSc1nc2cc3c(cc2cc1C#N)OCCO3	–	–	–	174	293	143	123
Clc1ccc(-n2nnnc2-c2ccccc2)cc1Cl	–	–	–	–	·	·	·
Cc1ccnc(NC(=O)c2sc3ccccc3c2Cl)c1	–	–	–	165	130	–	–
CC1CN(C(=O)c2ccc(N3CCCCC3)c([N+](=O)[O-])c2)CC(C)O1 (stereo unspecified)	–	–	–	–	·	·	·
COc1ccccc1-c1nnc(SC)n1C	–	–	–	–	·	·	·
C=CCNc1oc(/C=C/c2ccccc2)nc1C#N	–	–	–	155	197	144	114
c1ccc(-n2cnc3cc(NCc4cccs4)ccc32)cc1	–	–	–	169	249	133	–
CCC(=O)Nc1ccc2c(c1)OCCO2	–	–	–	–	·	·	·
O=C(COC(=O)/C=C/c1ccco1)Nc1ncc(Cl)cc1Cl	–	–	–	–	·	·	·
Cc1ccc(CN2C3CCCC2CC(NC(=O)c2ccc(C)cc2)C3)cc1 (stereo unspecified)	–	–	–	–	·	·	·
Nc1ccc(-c2nc3ccc([N+](=O)[O-])cc3[nH]2)cc1	–	–	–	182	233	147	120
NC(=O)c1c(NC(=O)c2cc3ccccc3o2)sc2c1CCC2	–	–	–	181	196	–	118
CCC(C)C(=O)Nn1c(C2CC2)nc2cc(OC)c(OC)cc2c1=O (stereo unspecified)	–	–	–	–	·	·	·
COc1ccc(C(=O)c2c[nH]c(C(=O)N=CN(C)C)c2)cc1	–	–	–	–	·	·	·
CCN(c1ccccc1)S(=O)(=O)c1ccc(Cl)c(C(=O)NCC2CCCO2)c1 (stereo unspecified)	–	–	–	–	·	·	·
COc1ccc(C(=O)NCC(=O)OCC(=O)N2N=C(c3ccc(Cl)cc3)CC2c2ccco2)cc1OC (stereo unspecified)	–	–	–	–	·	·	·
O=C1c2ccccc2S(=O)(=O)N1CC1CC(c2ccccc2Cl)=NO1 (stereo unspecified)	–	–	–	161	198	–	126
Cc1ccc2nc(NC(=O)c3ccc(OCC4CCCO4)cc3)sc2c1 (stereo unspecified)	–	–	–	158	148	–	–
O=C(CSCC(=O)Nc1nc(-c2ccc3c(c2)OCO3)cs1)Nc1nccs1	·	–	·	–	·	·	·
Brc1ccc(-c2cn3c(n2)SCC3)cc1	–	–	–	166	199	137	–
CC1=CN2C(=N)/C(=C/c3ccc(C)o3)C(=O)N=C2S1	–	–	–	201	249	141	–
SMILES	STAT3 inh	STAT1 blocker	STAT3 act	STAT1 act	STAT1 act conf	NFkB act	STAT3 act STAT1c
COc1ccc(N=c2oc3c(OC)cccc3cc2C(=O)NCc2ccco2)cc1OC	–	–	–	–	·	·	·
O=c1c(Br)c(Br)cnn1-c1ccccc1	–	–	–	177	–	–	–
CC(C)C(=O)Nc1cccc(-c2nc3ccccc3c(=O)o2)c1	–	–	–	–	·	·	·
CSCC(=O)Nc1nc(-c2ccc3c(c2)OCCO3)cs1	–	–	–	158	189	139	114
O=C1/C(=C\c2ccc3ccccc3c2)CCCc2ccccc21	–	–	–	–	·	·	·
Cc1ccc(OCc2nc(-c3ccccc3)no2)c(C)c1	–	–	–	163	185	–	–
COC(=O)Cc1ccc2sc(-c3ccccc3)nc2c1	–	–	–	157	183	–	–
Cc1ccc(NC(=O)c2noc3c2CCCCC3)cc1C	–	–	–	198	271	–	–
Cc1cccc(/C(N)=N/OC(=O)c2ccc(Cl)cc2Cl)c1	–	–	–	161	222	–	114
Cc1ccc(C(=O)/C=C/C(=O)c2ccc(C)cc2)cc1	–	–	–	–	·	·	·
Cc1ccc(NC(=O)C2=C(c3ccccc3)S(=O)(=O)CCS2(=O)=O)cc1	–	–	–	–	·	·	·
O=C(CCCc1ccccc1)Nc1ccc2c(c1)OCCO2	–	–	–	151	162	–	119
O=C(NC(=S)Nc1ccc2c(c1)OCCO2)c1cccc(Br)c1	–	–	–	153	176	133	118
CSc1ccccc1C(=O)NCCSc1ccccc1	–	–	–	–	·	·	·
O=C(CCSCc1ccccc1Cl)NC1CCCCC1	–	–	–	–	·	·	·
O=C(NN/C(=N/S(=O)(=O)c1ccc(Cl)cc1)c1ccccc1)c1ccc(O)cc1	–	–	–	152	154	–	111
COC(=O)c1ccc(NC(=O)C(OC)c2ccccc2)cc1 (stereo unspecified)	–	–	–	–	·	·	·
O=C(Cn1cnc2ccccc2c1=O)c1ccc(Cl)cc1	–	–	–	155	148	–	–
CCC1CCC(NC(=O)Nc2cccc(OC)c2)CC1 (stereo unspecified)	–	–	–	159	168	–	123
C=CCNC(=S)NNC(=O)COc1ccc2cc(Br)ccc2c1	–	–	–	152	152	–	–
CCOC(=O)Nc1ccc(Cc2ccncc2)cc1	–	–	–	–	·	·	·
Cc1cc(-n2c(C)cc(C(=O)CN3C(=O)NC4(CCCCC4C)C3=O)c2C)no1 (stereo unspecified)	–	–	–	–	·	·	·
CCCC(=O)Nc1nc(-c2ccc3c(c2)OCCO3)cs1	–	–	–	158	181	143	–
Cc1ccc(C(=O)CC(=O)COc2ccc(Cl)cc2C)cc1	–	–	–	–	·	·	·
O=C(NC(=S)Nc1ncccn1)c1ccc(Cl)cc1Cl	–	–	–	174	218	–	–
SMILES	STAT3 inh	STAT1 blocker	STAT3 act	STAT1 act	STAT1 act conf	NFkB act	STAT3 act STAT1c
CCc1ccc(NC(=O)c2noc3c2CCCCC3)cc1	–	–	–	164	219	144	112
O=C(CC(=O)c1ccccc1)Nc1ccc2c(c1)OCCO2	–	–	–	159	192	–	117
CCOC(=O)c1sc(NC(=O)CSc2n[nH]c(CC(C)C)n2)nc1C	–	–	–	–	·	·	·
CC(C)NC(=O)COc1nncc2ccccc12	–	–	–	–	·	·	·
COc1ccc2c(c1)oc(=O)c1cc(OC)ccc12	·	–	·	153	152	–	–
Brc1ccc(NC2=Nc3ccccc3CC2)cc1	–	–	–	158	187	141	–
COc1ccc(C(=O)Nc2ccc(Cl)cc2C(=O)N2CCCC(C)C2)cc1OC (stereo unspecified)	–	–	–	–	·	·	·
CCC(=O)Oc1ccc2oc(=O)cc(C)c2c1	–	–	–	–	·	·	·
Cc1cccc(-c2nc(C#N)c(NC3CCCCC3)o2)c1	–	–	–	156	174	–	118
